Measured values collected from several papers.
Compare with care: the assays were run in different laboratories.
Read-out: enzyme activity
Mode: inhibitor
PIK3CD: Phosphatidylinositol 4,5-bisphosphate 3-kinase catalytic subunit delta isoform (PIK3CD, Homo sapiens, UniProt O00329)
KIT: Mast/stem cell growth factor receptor Kit (KIT, Homo sapiens, UniProt P10721)

| target | method | setting | IC50 [nM] | SMILES |
| --- | --- | --- | --- | --- |
| PIK3CD | radiometric | – | 95 | CN(C)C(=O)c1cc2cnc(Nc3cc(C(F)(F)F)c(-c4cccc5c(=O)cc(N6CCOCC6)oc45)cn3)nc2n1C1CCCC1 |
| KIT | – | – | 150 | CCc1nc(C(N)=O)c(Nc2ccc(N3CCC(N4CCN(C)CC4)CC3)c(OC)c2)nc1NC1CCOCC1 |
| PIK3CD | radiometric | – | > 10000 | CN1CCN(c2cc(=O)c3ccc(Nc4ncc5cc(C(=O)N(C)C)n(C6CCCC6)c5n4)cc3o2)CC1 |
| KIT | – | – | 887 | CN(C)CCNC(=O)c1ccc(-c2nc3ccc4[nH]ncc4c3c3c2CCCC3)c(F)c1 |
| PIK3CD | ADP detection | – | 81.2 | C=CCN1C(=O)C(=Nc2cccc(C)c2)c2ccccc21 |
| KIT | – | – | 249 | CN(C)CCNC(=O)c1ccc(-c2nc3ccc4[nH]ncc4c3c3c2CCCCC3)c(F)c1 |
| PIK3CD | radiometric | – | > 10000 | COc1ccc(-c2cc(=O)c3cccc(Nc4ncc5cc(C(=O)N(C)C)n(C6CCCC6)c5n4)c3o2)cc1 |
| Prostaglandin reductase 2 (Homo sapiens, UniProt Q8N8N7) | – | lysate | 176 | COc1ccccc1N1CCN(C(=O)c2cccc(S(=O)(=O)n3cncn3)c2)CC1 |
| PIK3CD | radiometric | – | 40.5 | CN(C)C(=O)c1cc2cnc(Nc3ccc(-c4cccc5c(=O)cc(N6CCOCC6)oc45)c(F)c3)nc2n1C1CCCC1 |
| PIK3CD | ADP detection | – | 455 | CCc1ccc(N=C2C(=O)Nc3ccccc32)cc1 |
| Tau-tubulin kinase 1 (TTBK1, Homo sapiens, UniProt Q5TCY1) | – | – | 25500 | Oc1ccc(-c2nc(-c3ccncc3)c(-c3ccc(F)cc3)[nH]2)cc1 |
| PIK3CD | radiometric | – | 897 | CN(C)C(=O)c1cc2cnc(Nc3ccc(-c4ccc5c(=O)cc(N6CCOCC6)oc5c4)cc3)nc2n1C1CCCC1 |
| PIK3CD | ADP detection | – | 233 | Cc1ccc(CN2C(=O)C(=Nc3c(C(C)C)cccc3C(C)C)c3ccccc32)cc1 |
| KIT | – | – | 208 | Cc1n[nH]c2ccc3nc(-c4ccc(C(=O)NCCN(C)C)cc4)c4c(c3c12)CCCC4 |
| PIK3CD | ADP detection | – | 88.9 | Cc1cccc(N=C2C(=O)Nc3ccccc32)c1 |
| PIK3CD | radiometric | – | 2300 | CN(C)C(=O)c1cc2cnc(Nc3ccc(-c4cccc5c(=O)cc(N6CCNCC6)oc45)cc3)nc2n1C1CCCC1 |
| PIK3CD | ADP detection | – | 50.9 | O=C1C(=Nc2ccc(Cl)cc2Br)c2ccccc2N1Cc1ccc([N+](=O)[O-])cc1 |
| Tyrosine-protein kinase BTK (BTK, Homo sapiens, UniProt Q06187) | – | – | < 0.254 | C=CC(=O)Nc1cccc(Oc2nc(Nc3ccc(N4CCN(C)CC4)cc3)nc3ccoc23)c1 |
| Receptor tyrosine-protein kinase erbB-4 (ERBB4, Homo sapiens, UniProt Q15303) | TR-FRET | – | 13.9 | COc1c(Cl)cccc1Nc1c(-c2ccncc2OC[C@@H]2COCCO2)[nH]c2c1C(=O)NCC2 |
| PIK3CD | ADP detection | – | 30.5 | O=C1C(=Nc2ccc(Cl)cc2)c2ccccc2N1Cc1ccc([N+](=O)[O-])cc1 |
